Compounds with a hit are over-represented: about 2.5% of the library has one in this group of screens.
MC4R ag barr – human MC4R agonism via beta-arrestin | 0.98% of 360,000 active | U2OS MC4R beta-arrestin complementation, luminescence; percent of melanotan II response, DMSO zero | activation, % at 8.9 µM | P32245;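 active = activation above a per-plate cutoff, the mean activation of sample wells on that plate plus 3 SD, cut at about 8% in these data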
Target sequence (P32245 whole entry, looked up): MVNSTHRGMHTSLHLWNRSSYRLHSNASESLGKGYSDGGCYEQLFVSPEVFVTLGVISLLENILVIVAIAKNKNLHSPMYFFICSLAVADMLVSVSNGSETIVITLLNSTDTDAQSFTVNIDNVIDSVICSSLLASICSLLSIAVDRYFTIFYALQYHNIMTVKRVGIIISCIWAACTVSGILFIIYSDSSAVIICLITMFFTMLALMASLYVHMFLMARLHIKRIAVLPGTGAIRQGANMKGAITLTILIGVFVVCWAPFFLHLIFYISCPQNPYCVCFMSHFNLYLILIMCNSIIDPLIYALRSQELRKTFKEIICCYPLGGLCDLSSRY
NTR1 agonist – activates human neurotensin receptor 1; P30989; NTR1-U2OS beta-arrestin-GFP spot imaging, agonist mode; activation, % at 20 µM; 0.17% of 330,000 active; AID 493036;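 active = activation at or above 40% of the spot to cytoplasm intensity ratio, with at least 20 cells analyzed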;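 note: 0% = DMSO without peptide and 100% = 100 nM NTR1 peptide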
MC4R antagonist – antagonists of human melanocortin 4 receptor (MC4R) | MC4R-expressing cells, MTII-stimulated cAMP, LANCE TR-FRET | inhibition, % at 6.5 µM | 0.48% of 360,000 active | P32245 | AID 540295;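 active = inhibition above its plate's cutoff, the mean of tested wells on that plate plus 3 SD, cut at about 29% in these data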;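 note: 0% = Melanotan II alone and 100% = Melanotan II plus saturating MCL0020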
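System: U2OS-MC4R stable cell line; Technique: Eu-cAMP/anti-cAMP TR-FRET, emission 671 nm; Repeats: single well per compound; Also added: Melanotan II; Dosing: one concentration, 6.5 µM nominal; Schedule: 30-min compound, 1-h challenge, 1-h detection, room temperature.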
NR1D1 modulator – modulates human Rev-erb alpha binding to DNA; P20393; 0.79% of 370,000 active; AID 1259318; activity, % at 10 µM; Rev-erbα–FITC-DNA binding, fluorescence polarization, 90 min;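 active = activity above about 14%, limit read from the data; passing the limit was not always enough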;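 note: 0% = DMSO wells with 35 nM protein and 100% = DMSO wells with 750 nM protein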
PG9 binder – small molecules binding HIV-1 gp120 antibody PG9; 0.43% of 360,000 active; AID 624416; TR-FRET gp120-PG9 antibody binding; inhibition, % at 6.7 µM; in the data active = inhibition above about 8.5%
PG9 bind confirm – PG9 antibody binding, confirmed | inhibition, % at 6.7 µM | TR-FRET PG9 antibody binding, biochemical | shares compounds with PG9 binder | 90% of 1,500 active; in the data active = inhibition above about 9%
PGV04 Ab binding – PGV04 control antibody binding, counter-screen | shares compounds with PG9 binder | TR-FRET PGV04 antibody-gp120 binding, biochemical | inhibition, % at 6.7 µM | 95% of 1,500 active | AID 651604; in the data active = inhibition above about 9.5%
The depositor's hits bear a star; . = no result given; ! = a repeat was not active.

SMILES	MC4R ag barr	NTR1 agonist	MC4R antagonist	NR1D1 modulator	PG9 binder	PG9 bind confirm	PGV04 Ab binding
CN(Cc1ccccc1)C(=O)c1cccc(NC(=O)Cc2cccc(NC(=O)C3CCN(C(=O)CCc4ccccc4)CC3)c2)c1	.	.	.	3	-2	.	.
Cc1cc(-c2ccc(Cl)cc2)c(C#N)c(N)n1	0	2	-10	20	55*	64*	80*
O=C1C(=O)N(CCN2CCOCC2)C(c2cccc(Cl)c2)/C1=C(\O)c1ccc2c(c1)OCCO2 (stereo not drawn)	-3	0	5	-1	32*	36*	42*
C[C@@H]1[C@@H](O)C[C@@]2(CC(=O)c3ccccc3O2)O[C@H]1c1ccccc1	.	.	.	-1	.	.	.
O=C(N[C@H](Cc1ccccc1)C(=O)N1CCN(CC(=O)N2CCCC2)CC1)[C@H]1O[C@@H](n2ccc(=O)[nH]c2=O)[C@H](O)[C@@H]1O	.	.	.	-3	-1	.	.
Cc1ccc(C(C)(C)C)cc1S(=O)(=O)Nc1nc2ccccc2nc1Cl	0	6	9	6	13*	21*	25*
O=C(NCC1CCN(C(=O)C(=O)c2cc3ccccc3o2)CC1)c1ccc2c(c1)OCC2	.	.	.	-3	-1	.	.
CCc1nnc(NC(=O)c2ccc(Cl)c(S(=O)(=O)N3CCc4ccccc4C3)c2)s1	7	6	-2	21	20*	24*	34*
Nn1c(SCC(=O)Nc2ccc(OCc3ccccc3)cc2)nnc1-c1cc(-c2ccc(F)cc2)n[nH]1	.	.	.	9	.	.	.
COC(CNC(=O)[C@H](Cc1c[nH]c2ccccc12)NC1(C(=O)NC(c2ccccc2)c2ccccc2)CCCCC1)OC	.	.	.	-5	.	.	.
COC(=O)c1ccc(N2C(=O)CC(N3CCOCC3)C2=O)cc1 (stereo not drawn)	-2	4	7	8	13*	7	9.3*
COc1ccc(-n2nnnc2/C=C\Nc2ccccc2C(=O)c2ccccc2)cc1	-1	-2	-1	-6	1	.	.
COC(=O)[C@]12C[C@H](CC(=O)N3CCSCC3)C(=O)N(CCC3=CCCCC3)C1=C[C@H](C(C)(C)C)O[C@@H]2C	.	.	.	-9	0	.	.
CCCN1CCCCC(NC(=O)COCc2ccccc2)C1=O (stereo not drawn)	.	.	.	3	1	.	.
CCOC(=O)N1CCC(NC(=O)c2cc(-c3ccc(OC)cc3)nc3ccccc23)CC1	-1	0	7	6	9.5*	8	11*
COc1cccc(C2C(C(=O)c3cc4ccccc4o3)=C(O)C(=O)N2c2cc(C)on2)c1OC (stereo not drawn)	0	1	16	4	19*	27*	43*
O=C(CSc1nc2ccccc2nc1N1CCCC1)Nc1ccc(Cl)cc1	1	4	5	0	-1	.	.
COc1ccc(CNC(=O)O[C@H]2CC[C@@]34CCCN3C(=O)CCC[C@H]4C2)cc1	.	.	.	-4	.	.	.
CCc1nc(N)c(C#N)c(-c2cccc3ccccc23)c1C	-3	3	1	9	15*	21*	29*
O=C(COC(=O)c1ccc2c(c1)OCO2)Nc1ncc(Cl)cc1Cl	-2	-1	9	3	-1	.	.
COc1ccc(CNS(=O)(=O)CC2NCc3cc(OC)ccc32)cc1 (stereo not drawn)	.	.	.	0	.	.	.
CN1Cc2nnn(CC3CCCCC3)c2-c2ccccc2S1(=O)=O	.	.	.	-5	.	.	.
CCc1ccccc1NC(=O)CNC(=O)CCc1nc2sc3c(c2c(=O)[nH]1)CCCC3	-1	-1	11	-9	19*	21*	38*
COc1ccc(-c2ccc(C(=O)Nc3cccc(Oc4ccccc4)c3)c3occc23)c(C)c1	-1	.	2	1	0	.	.
CCNC(=O)N(C)[C@H]1C[C@H]2c3[nH]c4cccc(-c5ccc6c(c5)OCO6)c4c3CCN2C[C@H]1[C@H](C)O	.	.	.	-1	.	.	.
SMILES	MC4R ag barr	NTR1 agonist	MC4R antagonist	NR1D1 modulator	PG9 binder	PG9 bind confirm	PGV04 Ab binding
CCCCOc1ccc(C2C(C(=O)c3ccc(C)o3)=C(O)C(=O)N2Cc2ccco2)cc1 (stereo not drawn)	-1	-1	6	-7	19*	23*	27*
O=C(CCCn1c(SCc2cccc(F)c2)nc2ccccc2c1=O)NCC1CCCO1 (stereo not drawn)	-2	2	1	0	13*	9.5*	13*
CCCC(C)NC(=O)Cc1ccc(Br)cc1 (stereo not drawn)	-2	0	7	0	0	.	.
CC(=O)N1CCn2c3c(c4cc(C)ccc42)CCCC31 (stereo not drawn)	-2	0	16	4	-2	.	.
CCCCC1=CC2=C(c3ccco3)C(=O)C(C)(OC(=O)c3ccc(OC)cc3)C(=O)C2=CN1CCCCO (stereo not drawn)	-3	0	9	2	13*	19*	24*
Cc1ccc(-n2c(=O)c3sccc3n(CC(=O)NCc3ccco3)c2=O)cc1F	-2	0	14	0	9.4*	12*	19*
CC(C)CN1C(=O)[C@@]2(CC(=O)N(C)C2c2ccccc2)c2cc(-n3cc(C(C)(C)O)nn3)ccc21 (stereo partly drawn)	.	.	.	-3	.	.	.
COc1cc(NC(=O)c2ccc(Cl)cc2Cl)ccc1-c1cc2ccccc2oc1=O	5	3	11	-4	12*	23*	33*
O=C(C[C@H]1CC[C@@H](NC(=O)Nc2ccc3c(c2)OCO3)[C@@H](CO)O1)NCc1ccccc1	.	.	.	5	14*	8	19*
Cc1ccc(C(=O)C2=C(O)C(=O)N(Cc3ccco3)C2c2ccc(N(C)C)cc2)o1 (stereo not drawn)	-4	-1	6	-5	-2	.	.
COc1cccc(CNC(=O)COC(=O)/C(C#N)=C/c2ccc(N(C)C)cc2)c1	2	-2	7	-3	21*	36*	51*
CC(=O)c1ccc(N2CCN(C(=O)c3ccc(-c4ccccc4)cc3)CC2)cc1	2	3	4	6	26*	44*	54*
O=C(/C=C/c1ccc(-c2ccccc2)cc1)NC1=NCCS1	.	.	.	-5	.	.	.
CCCCOc1ccc(C(=O)NC2CCCCN(Cc3ccc(Cl)cc3)C2=O)cc1 (stereo not drawn)	.	.	.	0	.	.	.
C/C(=N/NC(=O)CN1CCN(Cc2ccccc2Cl)CC1)c1cccc(O)c1	.	.	.	3	.	.	.
O=C(O)Cc1ccc2sc(-c3ccccc3)nc2c1	-1	0	9	0	9.0*	11*	17*
COc1ccc2c(c1)c1nc3n(c(=O)c1n2CC(=O)Nc1ccccc1)CCCS3	0	3	6	10	13*	26*	36*
O=c1c2cc3c(nc2[nH]c(=S)n1-c1ccccc1)CCCC3	0	0	-3	22	22*	31*	34*
Fc1ccc2nc(Nc3nc4c(F)cccc4s3)sc2c1	0	9	2	16	11*	14*	21*
COCc1[nH]nc2c1C(c1cccc(C(F)(F)F)c1)N(c1ccc(OC)cc1)C2=O (stereo not drawn)	.	.	.	-3	0	.	.
COCCNC(=O)CSc1nc2cc(OC)c(OC)cc2c(=O)n1Cc1ccc(OC)cc1	-1	0	9	-3	-1	.	.

Bioassay records deposited in PubChem by several laboratories.
